Assay results from ChEMBL document CHEMBL2086294, “Kinetics and docking studies of two potential new inhibitors of the nucleoside hydrolase from Leishmania donovani” (Eur J Med Chem, 2012).
pIC50, pKi: −log10 of the molar value. Active and inactive are the calls of the source. The calls are words filed in the database; no cut-off is given here.

How the values were obtained:
[1] = Inhibition of Leishmania donovani recombinant nucleoside hydrolase expressed in Escherichia coli DH5alpha coexpressing MBP using inosine as substrate by xanthine oxidase-coupled assay
In short: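 MBP-fused enzyme (13 nM) with 0.3 mM inosine and xanthine oxidase (60 milliunits/mL) in 20 mM phosphate pH 8.0. Uric acid formation read at 293 nm, with at least six inhibitor concentrations. IC50 from nonlinear dose-response fit of % inhibition. Ki from five or six inhibitor concentrations at a substrate level near KM, converted with the Cheng–Prusoff equation.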

Leishmania donovani [2] = test: Ratio of inosine Km to compound Ki for Leishmania donovani recombinant nucleoside hydrolase
Leishmania donovani [3] = test: Competitive inhibition of Leishmania donovani recombinant nucleoside hydrolase expressed in Escherichia coli DH5alpha coexpressing MBP using inosine as substrate by Lineweaver-Burk plot analysis
[4] = target: Xanthine dehydrogenase/oxidase (Homo sapiens, UniProt P47989); test: Inhibition of xanthine oxidase using hypoxanthine as substrate by UV-Vis spectrophotometry
In short: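 Control with xanthine oxidase and hypoxanthine: uric acid formation followed spectrophotometrically, with and without test compound.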

Leishmania donovani [5] = test: Activity of Leishmania donovani recombinant nucleoside hydrolase expressed in Escherichia coli DH5alpha coexpressing MBP
In short: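 LdNH fused to MBP, expressed from pMAL-c2-NH36 in E. coli DH5α (IPTG 0.3 mM, 2 h) and amylose-purified. Inosine hydrolysis coupled to excess xanthine oxidase (60 milliunits/mL) converting hypoxanthine to uric acid, read at 293 nm. 13 nM enzyme, inosine 0.3–3.0 KM, 20 mM phosphate pH 8.0, room temperature, triplicate. KM and Vmax from nonlinear Michaelis–Menten fit of initial velocities.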

Sequence of Xanthine dehydrogenase/oxidase (P47989 whole entry): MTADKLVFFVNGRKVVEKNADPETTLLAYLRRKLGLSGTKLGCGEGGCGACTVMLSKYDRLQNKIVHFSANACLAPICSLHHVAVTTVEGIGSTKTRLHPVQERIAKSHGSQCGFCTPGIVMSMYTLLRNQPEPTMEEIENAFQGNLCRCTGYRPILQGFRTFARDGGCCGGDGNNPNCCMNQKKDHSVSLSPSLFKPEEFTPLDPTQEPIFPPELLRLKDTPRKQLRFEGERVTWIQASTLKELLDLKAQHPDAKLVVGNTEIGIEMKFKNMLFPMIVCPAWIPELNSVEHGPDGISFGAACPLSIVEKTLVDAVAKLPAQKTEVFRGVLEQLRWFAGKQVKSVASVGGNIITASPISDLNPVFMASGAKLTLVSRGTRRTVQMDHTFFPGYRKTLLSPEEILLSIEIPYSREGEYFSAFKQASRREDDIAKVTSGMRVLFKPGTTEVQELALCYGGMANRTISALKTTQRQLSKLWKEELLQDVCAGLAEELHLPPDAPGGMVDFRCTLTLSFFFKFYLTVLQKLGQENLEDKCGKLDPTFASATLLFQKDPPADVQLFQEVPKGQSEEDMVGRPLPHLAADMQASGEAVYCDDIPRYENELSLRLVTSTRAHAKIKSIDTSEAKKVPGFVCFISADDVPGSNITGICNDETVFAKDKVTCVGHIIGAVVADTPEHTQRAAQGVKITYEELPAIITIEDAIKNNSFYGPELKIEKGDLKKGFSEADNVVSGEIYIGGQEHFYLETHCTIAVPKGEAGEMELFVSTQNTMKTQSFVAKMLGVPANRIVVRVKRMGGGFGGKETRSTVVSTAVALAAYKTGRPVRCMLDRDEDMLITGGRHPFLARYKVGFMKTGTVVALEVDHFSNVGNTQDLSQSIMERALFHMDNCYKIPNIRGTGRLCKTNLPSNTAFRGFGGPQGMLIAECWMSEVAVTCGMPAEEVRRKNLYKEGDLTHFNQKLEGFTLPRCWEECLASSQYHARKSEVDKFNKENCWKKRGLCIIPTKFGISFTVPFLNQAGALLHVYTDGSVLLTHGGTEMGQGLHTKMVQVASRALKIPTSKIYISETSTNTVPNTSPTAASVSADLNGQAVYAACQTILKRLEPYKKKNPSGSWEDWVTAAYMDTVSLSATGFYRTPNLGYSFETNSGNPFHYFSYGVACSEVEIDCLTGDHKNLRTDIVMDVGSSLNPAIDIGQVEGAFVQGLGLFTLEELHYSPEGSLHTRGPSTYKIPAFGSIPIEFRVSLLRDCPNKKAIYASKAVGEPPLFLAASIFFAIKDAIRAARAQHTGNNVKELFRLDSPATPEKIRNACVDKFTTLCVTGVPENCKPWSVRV

Row | pIC50 [1] | Ratio (Leishmania donovani [2]) | inhibition (Leishmania donovani [3]) | inhibition (INH) [4] | Km (Leishmania donovani [5]) | SMILES | pKi [1]
1 | 4.54 | 26 | Active | Not Active |  | O=C(O)c1cn([C@@H]2O[C@H](CO)[C@@H](O)[C@H]2O)c2ccc(F)cc2c1=O | 4.77
2 |  |  |  |  | 434 µM | O=c1[nH]cnc2c1ncn2[C@@H]1O[C@H](CO)[C@@H](O)[C@H]1O | 
3 | 5.58 | 270 | Active | Not Active |  | O=C(O)c1cn([C@@H]2O[C@H](CO)[C@@H](O)[C@H]2O)c2ccc(Cl)cc2c1=O | 5.80
